Measured values from ChEMBL document CHEMBL3608288, “Novel Chalcone-Thiazole Hybrids as Potent Inhibitors of Drug Resistant Staphylococcus aureus” (ACS Med Chem Lett, 2015).
In brackets after ≈: the same amount, converted by molar mass. Activity calls are given as the source filed them. The rule behind the calls is not given here.

Assays:
Escherichia coli = test: Antibacterial activity against Escherichia coli ATCC 9637 after 16 hrs by microtiter broth dilution method; type: functional; settings: W
Pseudomonas aeruginosa = test: Antibacterial activity against Pseudomonas aeruginosa ATCC BAA-427 after 16 hrs by microtiter broth dilution method; type: functional; settings: ATCC BAA-427, 16 h
Staphylococcus aureus [1] = test: Antibacterial activity against Staphylococcus aureus ATCC 25923 after 16 hrs by microtiter broth dilution method; type: functional; settings: ATCC 25923, 16 h
Staphylococcus aureus [2] = test: Antibacterial activity against methicillin-resistant Staphylococcus aureus ATCC 700699 after 16 hrs by microtiter broth dilution method; type: functional; settings: ATCC 700699, 16 h
Staphylococcus aureus [3] = test: Antibacterial activity against […] Staphylococcus aureus ATCC 29213 after 16 hrs by microtiter broth dilution method; type: functional; settings: ATCC 29213, 16 h
Staphylococcus aureus [4] = test: Antibacterial activity against methicillin/gentamicin-resistant Staphylococcus aureus ATCC 33592 after 16 hrs by microtiter broth dilution method; type: functional; settings: ATCC 33592, 16 h
Klebsiella pneumoniae = test: Antibacterial activity against Klebsiella pneumoniae ATCC 27736 after 16 hrs by microtiter broth dilution method; type: functional; settings: ATCC 27736, 16 h
Candida albicans = test: Antifungal activity against Candida albicans after 16 hrs by microtiter broth dilution method; type: functional
Cryptococcus neoformans = test: Antifungal activity against Cryptococcus neoformans after 16 hrs by microtiter broth dilution method; type: functional
Sporothrix schenckii = test: Antifungal activity against Sporothrix schenckii after 16 hrs by microtiter broth dilution method; type: functional
[5] = system: Trichophyton mentagrophytes; test: Antifungal activity against Trichophyton mentagrophytes after 16 hrs by microtiter broth dilution method; type: functional
Aspergillus fumigatus = test: Antifungal activity against Aspergillus fumigatus after 16 hrs by microtiter broth dilution method; type: functional
Candida parapsilosis = test: Antifungal activity against Candida parapsilosis ATCC 22019 after 16 hrs by microtiter broth dilution method; type: functional; settings: Lodderomyces parapsilosis, ATCC 22019, 16 h
L929 [6] = test: Cytotoxicity against mouse L929 cells assessed as cell viability at <= MIC by MTT assay; type: cell-based
Procedure, shortened: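 Mouse fibroblast L929 cells were exposed to the compound. Viability was read by MTT conversion to blue formazan, measured at 550 nm.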

L929 [7] = test: Cytotoxicity against mouse L929 cells assessed as induction of morphological changes at 1 x MIC after 24 hrs by Giemsa staining-based phase contrast microscopic analysis; type: cell-based; settings: l929, 24 h
Procedure, shortened: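 L929 fibroblasts were incubated with the compound for 24 h, then Giemsa-stained. Morphology was compared with untreated control cells under phase contrast microscopy for appearance, transparency and attachment to the well surface.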

Staphylococcus aureus [8] = test: Antibacterial activity against […] Staphylococcus aureus ATCC 29213 assessed as reduction in log10CFU at 1x MIC and 10x MIC measured at 24 hrs relative to control; type: functional
Procedure, shortened: (§1)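 Aliquots were taken at regular time points and plated for CFU counts. Reduction in log10 CFU was taken against a no-drug control.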

Staphylococcus aureus [9] = test: Antibacterial activity against […] Staphylococcus aureus ATCC 29213 assessed as reduction in log10CFU measured at 24 hrs; type: functional, organism-based; procedure, shortened: as §1
Staphylococcus aureus [10] = test: Antibacterial activity against […] Staphylococcus aureus ATCC 29213 in neutropenic BALB/C mouse septicemia model assessed as increase in mouse survival at 15 mg/kg, ip administered twice at 3 hrs interval; type: functional, organism-based
Staphylococcus aureus [11] = test: Antibacterial activity against […] Staphylococcus aureus ATCC 29213 in neutropenic BALB/C mouse septicemia model assessed as reduction in bacterial burden in spleen at 15 mg/kg, ip administered twice at 3 hrs interval measured after 24 hrs; type: functional, organism-based
Procedure, shortened: (§2)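 BALB/c mice were made neutropenic with cyclophosphamide (150 mg/kg) and then infected intraperitoneally with S. aureus ATCC 29213. From 3 h post-infection, compound was injected at 15 mg/kg twice, 3 h apart. At 24 h, spleen, kidney and liver were crushed and plated on TH plates for CFU. Data from three independent experiments were pooled; P by ANOVA on ranks.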

Staphylococcus aureus [12] = test: Antibacterial activity against […] Staphylococcus aureus ATCC 29213 in neutropenic BALB/C mouse septicemia model assessed as reduction in bacterial burden in liver at 15 mg/kg, ip administered twice at 3 hrs interval measured after 24 hrs; type: functional, organism-based; procedure, shortened: as §2
Staphylococcus aureus [13] = test: Antibacterial activity against […] Staphylococcus aureus ATCC 29213 in neutropenic BALB/C mouse septicemia model assessed as reduction in bacterial burden in kidney at 15 mg/kg, ip administered twice at 3 hrs interval measured after 24 hrs; type: functional, organism-based; procedure, shortened: as §2
[14] = Hemolytic activity in human RBC at 100 ug/ml after 1 hr; settings: erythrocyte

## COc1ccc(-c2csc(/N=C/c3cc(/C=C/C(=O)c4ccc(C)cc4)cc(C(C)(C)C)c3O)n2)cc1OC
Escherichia coli
  MIC: > 92.5 µM
Pseudomonas aeruginosa
  MIC: > 92.5 µM
Staphylococcus aureus [1]
  MIC: 5.8 µM (≈ 3.14 µg/mL)
Staphylococcus aureus [2]
  MIC: 11.6 µM (≈ 6.27 µg/mL)
Staphylococcus aureus [3]
  MIC: 5.8 µM (≈ 3.14 µg/mL)
Staphylococcus aureus [4]
  MIC: 1.4 µM (≈ 0.757 µg/mL)
Klebsiella pneumoniae
  MIC: > 92.5 µM
Candida albicans
  MIC: > 92.5 µM
Cryptococcus neoformans
  MIC: > 92.5 µM
Sporothrix schenckii
  MIC: > 92.5 µM
[5]
  MIC: > 92.5 µM
Aspergillus fumigatus
  MIC: > 92.5 µM
Candida parapsilosis
  MIC: > 92.5 µM
L929 [6]
  Activity: Non-toxic
L929 [7]
  Activity: Non-toxic
Staphylococcus aureus [8]
  Activity: 10 log10CFU/ml
Staphylococcus aureus [9]
  Activity: Dose-dependent effect
Staphylococcus aureus [10]
  Activity: Active
Staphylococcus aureus [11]
  Activity: Active
Staphylococcus aureus [12]
  Activity: Active
Staphylococcus aureus [13]
  Activity: inactive
[14]
  Activity: Non-toxic
